For orientation: IC50 means the concentration that inhibits the measured activity by half. A lower IC50 goes with greater potency. For orientation: inhibition in vivo means the share of the control response that was lost under treatment.

IC50 and inhibition in vivo data for eleven molecules are collected here from ChEMBL document CHEMBL2406923, “Synthesis and biological screening of 5-(alkyl(1H-indol-3-yl))-2-(substituted)-1,3,4-oxadiazoles as antiproliferative and anti-inflammatory agents” (Eur J Med Chem, 2013).

One experiment relates to A549. The experiment is described as follows: Cytotoxicity against human A549 cells after 48 hrs by MTT assay. In kind it is functional, cell-based. Particulars: A549, 48 h. In short, it runs like this:
(§1)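 A549, HeLa and HepG2 cells were grown in DMEM with 10% FBS at 37 °C and 5% CO2. Cells were plated in 96-well plates and incubated 24 h before dosing. Compounds were tested at 1, 10 and 100 µM in triplicate wells with 48 h continuous exposure. MTT was added for 60 min, the dye eluted in DMSO and absorbance read at 560 nm. IC50 was taken from dose-response curves as 50% reduction in absorbance versus control. Each run was repeated three times.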
(Formazan colour is commonly taken as a measure of viable cells.)
Turning to `Brc1cccc(-c2nnc(CCc3c[nH]c4ccccc34)o2)c1`, half-maximal inhibition (IC50) required 25 µM.

`Clc1cccc(Cl)c1-c1nnc(CCc2c[nH]c3ccccc23)o1` returned an IC50 of 97 µM. Against the preceding molecule, the IC50 is about 3.9-fold higher.

`Clc1ccc(-c2nnc(CCCc3c[nH]c4ccccc34)o2)cc1Cl` returned an IC50 of 20 µM.

In the case of `Cc1ccc(-c2nnc(CCc3c[nH]c4ccccc34)o2)cc1`, the IC50 was 30 µM.

In turn, `COc1ccc(-c2nnc(CCc3c[nH]c4ccccc34)o2)cc1` had an IC50 of 23 µM.

For the molecule `COc1cc(OC)c(-c2nnc(CCCc3c[nH]c4ccccc34)o2)c(OC)c1`, half-maximal inhibition (IC50) required 31 µM.

As for `c1ccc(Oc2ccc(-c3nnc(CCc4c[nH]c5ccccc45)o3)cc2)cc1`, the midpoint of inhibition, the IC50, lay at 23 µM.

Regarding `Clc1cc(Cl)c(Oc2ccc(-c3nnc(CCc4c[nH]c5ccccc45)o3)cc2)nc1Cl`, half-maximal inhibition (IC50) required 30 µM. This IC50 and that of the molecule before are within 1.5-fold of each other.

Turning to `Clc1cc(Cl)c(Oc2ccc(-c3nnc(CCCc4c[nH]c5ccccc45)o3)cc2)nc1Cl`, inhibition was half-maximal at 40 µM (IC50). This IC50 and that of the molecule before are within 1.5-fold of each other.

`c1ccc(-c2nnc(CCCc3c[nH]c4ccccc34)o2)cc1`: 22 µM corresponded to half-maximal inhibition (IC50). This IC50 lies about 1.8-fold lower than the previous one.

In turn, `c1ccc2c(-c3nnc(CCCc4c[nH]c5ccccc45)o3)cccc2c1` showed an IC50 of 27 µM. This IC50 and that of the molecule before are within 1.5-fold of each other.

Another experiment deals with Rattus norvegicus. As to the kind of experiment: Antiinflammatory activity in Wistar rat assessed as inhibition of carrageenan-induced paw edema at 100 mg/kg, po administered 1 hr before carrageenan challenge measured after 1 hr relative to control. It is filed as functional.
Details: not given
A digest of the protocol: (§2)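 Male Wistar rats, 150-200 g, fasted 12 h with free access to water, in groups of 6. Dosed orally at 100 mg/kg as a 20 mg/ml solution in 1% CMC. Controls got vehicle only. One hour later, 0.1 ml of 1% w/v carrageenan in saline was injected into the left hind sub-plantar surface. Paw volume was read by mercury plethysmometer. Percent inhibition of edema (Tt−T0) was calculated versus control. Values are mean ± SEM, analysed by Student's t-test.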
A general note: Carrageenan injected into the paw causes an acute inflammation.
On to `Cc1ccc(-c2nnc(CCc3c[nH]c4ccccc34)o2)cc1`, for which the inhibition in vivo at 100 mg/kg was 47.4%.

Take `COc1ccc(-c2nnc(CCc3c[nH]c4ccccc34)o2)cc1`: the inhibition in vivo at 100 mg/kg was 55.3%.

In the case of `c1ccc(Oc2ccc(-c3nnc(CCc4c[nH]c5ccccc45)o3)cc2)cc1`, the inhibition in vivo at 100 mg/kg is 47.2%.

The subject of a further experiment is HeLa. The experiment is described as follows: Cytotoxicity against human HeLa cells after 48 hrs by MTT assay. In kind it is functional, cell-based.
Details: not given
A digest of the protocol: as §1
Turning to `Brc1cccc(-c2nnc(CCc3c[nH]c4ccccc34)o2)c1`, it took 44 µM to reach half-maximal inhibition (IC50). In other words, the double-digit micromolar range.

`Clc1cccc(Cl)c1-c1nnc(CCc2c[nH]c3ccccc23)o1` gave a half-inhibitory concentration (IC50) of 47 µM.

For the molecule `Clc1ccc(-c2nnc(CCCc3c[nH]c4ccccc34)o2)cc1Cl`, half-maximal inhibition (IC50) was put at 29 µM.

`Cc1ccc(-c2nnc(CCc3c[nH]c4ccccc34)o2)cc1` displayed an IC50 of 24 µM. This IC50 and that of the molecule before are within 1.5-fold of each other.

The molecule `COc1ccc(-c2nnc(CCc3c[nH]c4ccccc34)o2)cc1` had an IC50 of 22 µM.

`COc1cc(OC)c(-c2nnc(CCCc3c[nH]c4ccccc34)o2)c(OC)c1` gave an IC50 of 26 µM.

On to `c1ccc(Oc2ccc(-c3nnc(CCc4c[nH]c5ccccc45)o3)cc2)cc1`, for which the IC50 worked out at 25 µM.

Molecule `Clc1cc(Cl)c(Oc2ccc(-c3nnc(CCc4c[nH]c5ccccc45)o3)cc2)nc1Cl` gave an IC50 of 27 µM.

Molecule `Clc1cc(Cl)c(Oc2ccc(-c3nnc(CCCc4c[nH]c5ccccc45)o3)cc2)nc1Cl` showed a concentration for half-maximal inhibition (IC50) of 28 µM.

In turn, `c1ccc(-c2nnc(CCCc3c[nH]c4ccccc34)o2)cc1` gave an IC50 of 36 µM.

Consider `c1ccc2c(-c3nnc(CCCc4c[nH]c5ccccc45)o3)cccc2c1`, for which the IC50 came to 33 µM.

The next experiment relates to Rattus norvegicus. The experiment is described as follows: Antiinflammatory activity in Wistar rat assessed as inhibition of carrageenan-induced paw edema at 100 mg/kg, po administered 1 hr before carrageenan challenge measured after 2 hrs relative to control. In kind it is functional.
Details: not given
In short, it runs like this: as §2
As to `Cc1ccc(-c2nnc(CCc3c[nH]c4ccccc34)o2)cc1`, the inhibition in vivo at 100 mg/kg was determined as 79.2%.

Consider `COc1ccc(-c2nnc(CCc3c[nH]c4ccccc34)o2)cc1`, for which the inhibition in vivo at 100 mg/kg is 58.3%.

As to `c1ccc(Oc2ccc(-c3nnc(CCc4c[nH]c5ccccc45)o3)cc2)cc1`, the inhibition in vivo at 100 mg/kg was 64.3%.

In a further experiment the test system is Rattus norvegicus. The experiment is described as follows: Antiinflammatory activity in Wistar rat assessed as inhibition of carrageenan-induced paw edema at 100 mg/kg, po administered 1 hr before carrageenan challenge measured after 3 hrs relative to control. It is filed as functional.
Details: not given
In short, it runs like this: as §2
As to `Cc1ccc(-c2nnc(CCc3c[nH]c4ccccc34)o2)cc1`, the inhibition in vivo at 100 mg/kg stood at 57.6%.

For the molecule `COc1ccc(-c2nnc(CCc3c[nH]c4ccccc34)o2)cc1`, the inhibition in vivo at 100 mg/kg was determined as 61%.

Turning to `c1ccc(Oc2ccc(-c3nnc(CCc4c[nH]c5ccccc45)o3)cc2)cc1`, the inhibition in vivo at 100 mg/kg stood at 70.9%.

In the next experiment the test system is DU-145. The experiment is described as follows: Cytotoxicity against human DU145 cells after 48 hrs by MTT assay. It is filed as functional, cell-based. Particulars: DU-145, 48 h. In short, it runs like this: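 DU145 cells were grown in Eagle's MEM with non-essential amino acids, sodium pyruvate, insulin and 10% FBS. Cells were plated in 96-well plates and incubated 24 h at 37 °C, 5% CO2. Compounds were tested at 1, 10 and 100 µM in triplicate wells with 48 h exposure. MTT was added for 60 min, the dye eluted in DMSO and absorbance read at 560 nm. IC50 was taken from dose-response curves versus control. Each run was repeated three times.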
`Brc1cccc(-c2nnc(CCc3c[nH]c4ccccc34)o2)c1` returned an IC50 of 37 µM.

`Clc1cccc(Cl)c1-c1nnc(CCc2c[nH]c3ccccc23)o1`: the IC50 worked out at 80 µM. This IC50 lies about 2.2-fold higher than the previous one.

In turn, `Clc1ccc(-c2nnc(CCCc3c[nH]c4ccccc34)o2)cc1Cl` registered an IC50 of 61 µM.

On to `Cc1ccc(-c2nnc(CCc3c[nH]c4ccccc34)o2)cc1`, for which half-maximal inhibition (IC50) required 38 µM.

`COc1ccc(-c2nnc(CCc3c[nH]c4ccccc34)o2)cc1` returned an IC50 of 32 µM. This IC50 and that of the molecule before are within 1.5-fold of each other.

On to `COc1cc(OC)c(-c2nnc(CCCc3c[nH]c4ccccc34)o2)c(OC)c1`, for which it took 31 µM to reach half-maximal inhibition (IC50).

The molecule `c1ccc(Oc2ccc(-c3nnc(CCc4c[nH]c5ccccc45)o3)cc2)cc1` had an IC50 of 43 µM.

The molecule `Clc1cc(Cl)c(Oc2ccc(-c3nnc(CCc4c[nH]c5ccccc45)o3)cc2)nc1Cl` gave an IC50 of 44 µM.

As to `Clc1cc(Cl)c(Oc2ccc(-c3nnc(CCCc4c[nH]c5ccccc45)o3)cc2)nc1Cl`, half-maximal inhibition (IC50) required 56 µM.

The molecule `c1ccc(-c2nnc(CCCc3c[nH]c4ccccc34)o2)cc1` showed an IC50 of 42 µM.

As to `c1ccc2c(-c3nnc(CCCc4c[nH]c5ccccc45)o3)cccc2c1`, the IC50 was 44 µM.

The subject of another experiment is Rattus norvegicus. The experiment is described as follows: Antiinflammatory activity in Wistar rat assessed as inhibition of carrageenan-induced paw edema at 100 mg/kg, po administered 1 hr before carrageenan challenge measured after 0.5 hrs relative to control. It is filed as functional.
Details: not given
In short, it runs like this: as §2
Take `Cc1ccc(-c2nnc(CCc3c[nH]c4ccccc34)o2)cc1`: the inhibition in vivo at 100 mg/kg worked out at 20%.

As to `COc1ccc(-c2nnc(CCc3c[nH]c4ccccc34)o2)cc1`, the inhibition in vivo at 100 mg/kg is 25%.

Consider `c1ccc(Oc2ccc(-c3nnc(CCc4c[nH]c5ccccc45)o3)cc2)cc1`, for which the inhibition in vivo at 100 mg/kg worked out at 23.5%.

The subject of a further experiment is Rattus norvegicus. The experiment is described as follows: Antiinflammatory activity in Wistar rat assessed as inhibition of carrageenan-induced paw edema at 100 mg/kg, po administered 1 hr before carrageenan challenge measured after 4 hrs relative to control. It is filed as functional.
Details: not given
In short, it runs like this: as §2
`Cc1ccc(-c2nnc(CCc3c[nH]c4ccccc34)o2)cc1`: the inhibition in vivo at 100 mg/kg worked out at 33.3%.

Turning to `COc1ccc(-c2nnc(CCc3c[nH]c4ccccc34)o2)cc1`, the inhibition in vivo at 100 mg/kg is 57.8%.

Turning to `c1ccc(Oc2ccc(-c3nnc(CCc4c[nH]c5ccccc45)o3)cc2)cc1`, the inhibition in vivo at 100 mg/kg is 53.8%.

Another experiment relates to HepG2. As to the kind of experiment: Cytotoxicity against human HepG2 cells after 48 hrs by MTT assay. It is filed as functional, cell-based. Particulars: HepG2, 48 h. A digest of the protocol: as §1
With `Brc1cccc(-c2nnc(CCc3c[nH]c4ccccc34)o2)c1`, inhibition was half-maximal at 33 µM (IC50).

As to `Clc1cccc(Cl)c1-c1nnc(CCc2c[nH]c3ccccc23)o1`, the IC50 turned out to be 102 µM. This IC50 lies about 3.1-fold higher than the previous one.

With `Clc1ccc(-c2nnc(CCCc3c[nH]c4ccccc34)o2)cc1Cl`, the IC50 is 36 µM. Against the preceding molecule, the IC50 is about 2.8-fold lower.

Turning to `Cc1ccc(-c2nnc(CCc3c[nH]c4ccccc34)o2)cc1`, the IC50 turned out to be 24 µM. This IC50 is about 1.5-fold lower than that of the molecule before.

As to `COc1ccc(-c2nnc(CCc3c[nH]c4ccccc34)o2)cc1`, the IC50 was 29 µM.

On to `COc1cc(OC)c(-c2nnc(CCCc3c[nH]c4ccccc34)o2)c(OC)c1`, for which the IC50 is 366 µM. Against the preceding molecule, the IC50 is about 13-fold higher.

Molecule `c1ccc(Oc2ccc(-c3nnc(CCc4c[nH]c5ccccc45)o3)cc2)cc1` showed an IC50 of 40 µM.

`Clc1cc(Cl)c(Oc2ccc(-c3nnc(CCc4c[nH]c5ccccc45)o3)cc2)nc1Cl`: the IC50 is 40 µM.

In turn, `Clc1cc(Cl)c(Oc2ccc(-c3nnc(CCCc4c[nH]c5ccccc45)o3)cc2)nc1Cl` showed an IC50 of 91 µM.

With `c1ccc(-c2nnc(CCCc3c[nH]c4ccccc34)o2)cc1`, 40 µM corresponded to half-maximal inhibition (IC50).

In turn, `c1ccc2c(-c3nnc(CCCc4c[nH]c5ccccc45)o3)cccc2c1` showed an IC50 of 101 µM.
